Data published in ChEMBL document CHEMBL5143527, “Discovery and optimization of cyclohexane-1,4-diamines as allosteric MALT1 inhibitors” (Eur J Med Chem, 2022).
Converted amounts (≈) assume the structure as drawn.

What was measured:
[1] = target: T1, Mucosa-associated lymphoid tissue lymphoma translocation protein 1 (Homo sapiens, UniProt Q9UDY8); assay: Inhibition of human MALT1 assessed as cleavage of substrate using fluorescent labeled Ac-LRSR-Rh110 peptide as substrate incubated for 30 mins followed by substrate addition and measured after 3 to 4 hrs by FRET assay
T1 sequence (Q9UDY8 whole entry): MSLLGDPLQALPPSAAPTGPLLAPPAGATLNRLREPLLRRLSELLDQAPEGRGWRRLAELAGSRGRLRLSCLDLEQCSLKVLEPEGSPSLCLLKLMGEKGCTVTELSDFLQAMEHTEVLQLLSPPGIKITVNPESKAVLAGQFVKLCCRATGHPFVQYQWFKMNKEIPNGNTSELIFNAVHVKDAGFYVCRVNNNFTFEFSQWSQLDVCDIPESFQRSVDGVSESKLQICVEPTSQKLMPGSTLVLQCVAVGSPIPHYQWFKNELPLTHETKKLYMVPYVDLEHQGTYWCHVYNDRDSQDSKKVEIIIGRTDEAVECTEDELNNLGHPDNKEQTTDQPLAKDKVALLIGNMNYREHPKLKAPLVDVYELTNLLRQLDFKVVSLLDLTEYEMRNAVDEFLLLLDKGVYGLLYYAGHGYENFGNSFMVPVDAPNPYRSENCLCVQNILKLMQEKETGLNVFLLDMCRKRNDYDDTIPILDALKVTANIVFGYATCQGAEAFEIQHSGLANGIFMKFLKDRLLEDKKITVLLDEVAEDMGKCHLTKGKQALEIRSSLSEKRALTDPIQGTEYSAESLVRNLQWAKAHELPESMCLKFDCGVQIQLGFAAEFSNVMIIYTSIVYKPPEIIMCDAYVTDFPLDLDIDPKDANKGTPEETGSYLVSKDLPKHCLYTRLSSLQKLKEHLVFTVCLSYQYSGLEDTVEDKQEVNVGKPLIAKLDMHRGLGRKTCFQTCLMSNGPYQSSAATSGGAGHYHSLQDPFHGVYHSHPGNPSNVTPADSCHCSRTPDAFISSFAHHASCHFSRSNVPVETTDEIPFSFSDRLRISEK
How it was run: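 Fluorogenic MALT1 cleavage assay with the tetrapeptide LRSR carrying rhodamine 110 and a non-fluorescent quencher; signal read as FRET. Horseradish peroxidase and resazurin redox counter-assays used to exclude artefacts. Values are the mean of at least three independent measurements, with standard deviation.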

[2] = Lipophilicity, log D of compound at 7.4 by LC-MS analysis; assay type: physicochemical; details: pH 7.4
How it was run: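 ChromlogD at pH 7.4: retention time on an LCMS system with an aqueous mobile phase, converted to lipophilicity with a calibration curve.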

[3] = Metabolic stability in human liver microsomes assessed as intrinsic clearance by LC-MS/MS analysis; assay type: ADME, Microsome; details: read-out: CLH
How it was run: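 Human liver microsomes, compound incubated; intrinsic clearance from disappearance of the parent compound over time.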

Cytochrome P450 2D6 = Cytochrome P450 2D6 (Homo sapiens, UniProt P10635); assay: Inhibition of CYP2D6 (unknown origin); assay type: ADME
[4] = Passive permeability of compound across apical to basolateral in human Caco2 cells at 10 uM and measured upto 120 mins by LC-MS/MS analysis; assay type: ADME, cell-based; details: Caco-2
How it was run: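 Apical-to-basolateral passive permeability across Caco-2 monolayers, run in the presence of inhibitors of the efflux transporters P-gp, BCRP and MRP2.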

[5] = Oral bioavailability in Wistar Han rat at 0.9 mg/kg; assay type: ADME, organism-based; details: in vivo
[6] = Half life in Wistar Han rat at 0.9 mg/kg, po or 0.5 mg/kg, iv; assay type: ADME, organism-based; details: in vivo
[7] = Volume of distribution at steady state in Wistar Han rat at 0.9 mg/kg, po or 0.5 mg/kg, iv; assay type: ADME, organism-based; details: in vivo
[8] = target: Voltage-gated inwardly rectifying potassium channel KCNH2 (Homo sapiens, UniProt Q12809); assay: Inhibition of human ERG; assay type: toxicity
Cytochrome P450 3A4 = Cytochrome P450 3A4 (Homo sapiens, UniProt P08684); assay: Inhibition of CYP3A4 (unknown origin); assay type: ADME
[9] = AUC in Wistar Han rat at 0.9 mg/kg, po or 0.5 mg/kg, iv; assay type: ADME, organism-based; design: dose 0.9 mg/kg, route po; details: in vivo
Cytochrome P450 2C19 = Cytochrome P450 2C19 (Homo sapiens, UniProt P33261); assay: Inhibition of CYP2C19 (unknown origin); assay type: ADME
Cytochrome P450 2C9 = Cytochrome P450 2C9 (Homo sapiens, UniProt P11712); assay: Inhibition of CYP2C9 (unknown origin); assay type: ADME
Cytochrome P450 1A2 = target: T2, Cytochrome P450 1A2 (Homo sapiens, UniProt P05177); assay: Inhibition of CYP1A2 (unknown origin); assay type: ADME
T2 sequence (P05177 whole entry): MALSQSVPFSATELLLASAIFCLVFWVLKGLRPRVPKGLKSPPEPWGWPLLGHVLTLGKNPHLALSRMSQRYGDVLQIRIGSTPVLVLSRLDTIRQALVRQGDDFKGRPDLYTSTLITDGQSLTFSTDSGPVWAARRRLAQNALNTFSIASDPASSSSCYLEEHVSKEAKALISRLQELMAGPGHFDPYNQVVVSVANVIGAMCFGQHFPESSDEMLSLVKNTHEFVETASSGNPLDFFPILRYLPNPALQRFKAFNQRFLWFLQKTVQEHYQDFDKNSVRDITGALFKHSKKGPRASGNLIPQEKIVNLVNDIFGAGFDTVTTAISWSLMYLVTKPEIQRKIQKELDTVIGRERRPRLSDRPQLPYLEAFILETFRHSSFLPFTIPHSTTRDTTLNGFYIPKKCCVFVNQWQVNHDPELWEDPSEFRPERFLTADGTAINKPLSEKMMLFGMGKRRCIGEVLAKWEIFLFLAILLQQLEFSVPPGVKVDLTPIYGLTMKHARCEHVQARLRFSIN

[10] = target: T1, Mucosa-associated lymphoid tissue lymphoma translocation protein 1; assay: Inhibition of human MALT1 in human MCF7 cells assessed as MALT1 mediated cleavage of human A20 in cytosol by fluorescence microscopy; assay type: subcellular
How it was run: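 Cellular MALT1 activity in MCF7 cells, read as inhibition of MALT1-mediated cleavage of human A20.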

[11] = Solubility of compound in PBS at pH 7.4 incubated for 20 to 24 hrs under shaking condition by LC-MS analysis; assay type: physicochemical; details: time 20-24 hrs
How it was run: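 Dried-DMSO solubility: 10 mM DMSO stock dried down, residue resolubilized in 0.1 M phosphate buffer, pH 7.4.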

[12] = Metabolic stability in rat hepatocyte assessed as intrinsic clearance by LC-MS/MS analysis; assay type: ADME, cell-based; details: hepatocytes
How it was run: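 Rat hepatocytes, compound incubated; intrinsic clearance (per 10⁶ cells) from disappearance of the parent compound over time.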

Cytochrome P450 2C19, sequence (P33261 whole entry): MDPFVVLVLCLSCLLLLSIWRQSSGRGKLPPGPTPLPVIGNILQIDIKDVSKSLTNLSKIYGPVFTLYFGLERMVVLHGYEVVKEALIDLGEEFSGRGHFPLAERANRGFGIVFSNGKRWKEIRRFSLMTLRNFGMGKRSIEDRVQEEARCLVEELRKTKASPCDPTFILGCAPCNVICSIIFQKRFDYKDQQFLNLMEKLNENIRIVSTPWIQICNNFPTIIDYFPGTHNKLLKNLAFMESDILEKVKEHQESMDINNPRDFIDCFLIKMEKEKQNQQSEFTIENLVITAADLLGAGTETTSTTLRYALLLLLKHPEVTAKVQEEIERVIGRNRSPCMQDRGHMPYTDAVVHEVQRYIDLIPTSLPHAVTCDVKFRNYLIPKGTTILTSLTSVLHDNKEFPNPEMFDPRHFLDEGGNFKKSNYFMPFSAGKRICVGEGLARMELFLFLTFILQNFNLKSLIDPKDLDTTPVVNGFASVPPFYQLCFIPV
Cytochrome P450 2D6, sequence (P10635 whole entry): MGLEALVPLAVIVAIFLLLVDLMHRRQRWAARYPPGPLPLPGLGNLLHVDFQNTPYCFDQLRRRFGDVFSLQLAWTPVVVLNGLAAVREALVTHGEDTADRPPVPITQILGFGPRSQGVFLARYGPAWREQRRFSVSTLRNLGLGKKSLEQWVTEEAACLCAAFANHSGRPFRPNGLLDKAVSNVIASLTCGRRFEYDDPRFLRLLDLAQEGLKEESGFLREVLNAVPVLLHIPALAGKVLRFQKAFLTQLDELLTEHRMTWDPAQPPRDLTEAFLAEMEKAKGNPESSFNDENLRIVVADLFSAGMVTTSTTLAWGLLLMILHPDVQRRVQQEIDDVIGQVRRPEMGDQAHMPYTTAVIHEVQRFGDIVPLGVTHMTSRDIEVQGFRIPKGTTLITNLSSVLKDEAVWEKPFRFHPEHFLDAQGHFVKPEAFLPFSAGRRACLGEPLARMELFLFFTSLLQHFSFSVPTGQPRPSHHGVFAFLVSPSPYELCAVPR
Cytochrome P450 3A4, sequence (P08684 whole entry): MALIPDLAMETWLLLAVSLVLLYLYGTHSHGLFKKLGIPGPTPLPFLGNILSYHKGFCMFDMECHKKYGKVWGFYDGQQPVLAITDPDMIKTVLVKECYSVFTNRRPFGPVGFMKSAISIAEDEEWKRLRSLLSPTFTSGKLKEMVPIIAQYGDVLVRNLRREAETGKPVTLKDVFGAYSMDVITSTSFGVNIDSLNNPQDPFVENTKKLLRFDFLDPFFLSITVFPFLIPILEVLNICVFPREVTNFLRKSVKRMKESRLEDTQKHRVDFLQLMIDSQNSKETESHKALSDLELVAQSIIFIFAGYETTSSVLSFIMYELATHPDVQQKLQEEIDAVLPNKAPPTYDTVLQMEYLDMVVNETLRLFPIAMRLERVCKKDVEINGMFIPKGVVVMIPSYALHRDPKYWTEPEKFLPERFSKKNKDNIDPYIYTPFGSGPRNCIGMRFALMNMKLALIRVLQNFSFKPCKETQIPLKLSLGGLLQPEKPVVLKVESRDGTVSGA
Voltage-gated inwardly rectifying potassium channel KCNH2, sequence (Q12809 whole entry): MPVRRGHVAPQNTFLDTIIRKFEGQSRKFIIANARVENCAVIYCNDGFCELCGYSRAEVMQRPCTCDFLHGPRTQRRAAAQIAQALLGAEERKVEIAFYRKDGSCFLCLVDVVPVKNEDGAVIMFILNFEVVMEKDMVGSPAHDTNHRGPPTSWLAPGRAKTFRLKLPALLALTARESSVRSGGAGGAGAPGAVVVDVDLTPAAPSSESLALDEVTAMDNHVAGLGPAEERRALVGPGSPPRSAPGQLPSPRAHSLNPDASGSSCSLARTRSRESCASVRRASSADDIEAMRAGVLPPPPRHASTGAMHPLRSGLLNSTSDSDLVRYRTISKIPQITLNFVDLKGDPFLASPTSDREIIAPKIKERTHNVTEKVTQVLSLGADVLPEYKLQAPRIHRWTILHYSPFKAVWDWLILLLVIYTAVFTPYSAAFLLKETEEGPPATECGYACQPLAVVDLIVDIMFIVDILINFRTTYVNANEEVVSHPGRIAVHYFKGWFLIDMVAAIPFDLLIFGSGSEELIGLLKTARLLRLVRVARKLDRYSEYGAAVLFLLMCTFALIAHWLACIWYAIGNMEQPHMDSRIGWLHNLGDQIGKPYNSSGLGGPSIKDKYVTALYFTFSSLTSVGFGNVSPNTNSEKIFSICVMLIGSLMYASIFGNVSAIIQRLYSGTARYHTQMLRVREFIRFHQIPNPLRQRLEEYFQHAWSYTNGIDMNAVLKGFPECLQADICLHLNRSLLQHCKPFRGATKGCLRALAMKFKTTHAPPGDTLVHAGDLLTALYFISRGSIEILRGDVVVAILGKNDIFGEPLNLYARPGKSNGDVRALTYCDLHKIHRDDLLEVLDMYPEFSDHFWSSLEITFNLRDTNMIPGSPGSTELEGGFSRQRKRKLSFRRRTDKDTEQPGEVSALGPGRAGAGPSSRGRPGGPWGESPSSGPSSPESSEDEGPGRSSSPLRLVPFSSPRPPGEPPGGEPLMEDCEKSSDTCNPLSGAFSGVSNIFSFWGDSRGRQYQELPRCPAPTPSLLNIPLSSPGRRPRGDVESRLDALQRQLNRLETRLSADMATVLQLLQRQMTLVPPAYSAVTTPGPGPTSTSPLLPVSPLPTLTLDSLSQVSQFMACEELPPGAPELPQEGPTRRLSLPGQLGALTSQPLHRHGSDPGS
Cytochrome P450 2C9, sequence (P11712 whole entry): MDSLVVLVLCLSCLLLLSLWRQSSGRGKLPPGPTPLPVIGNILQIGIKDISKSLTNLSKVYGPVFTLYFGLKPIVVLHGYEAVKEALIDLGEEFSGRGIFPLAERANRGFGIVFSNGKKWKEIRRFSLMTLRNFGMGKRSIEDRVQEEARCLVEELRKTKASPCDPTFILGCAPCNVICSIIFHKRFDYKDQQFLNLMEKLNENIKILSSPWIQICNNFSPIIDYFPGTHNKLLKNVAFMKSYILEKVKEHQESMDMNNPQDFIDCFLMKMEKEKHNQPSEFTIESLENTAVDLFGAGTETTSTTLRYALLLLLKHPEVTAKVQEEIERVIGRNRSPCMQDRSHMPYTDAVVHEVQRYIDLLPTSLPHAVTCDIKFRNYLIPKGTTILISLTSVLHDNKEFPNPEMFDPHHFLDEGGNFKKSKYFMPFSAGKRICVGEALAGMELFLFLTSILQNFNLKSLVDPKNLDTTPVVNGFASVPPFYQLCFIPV

| Compound | IC50 [1] [µM] | logD [2] | microsomal CLint [3] [µL/min/mg] | other results |
| --- | --- | --- | --- | --- |
| FC(F)(F)c1nccc(N[C@H]2CC[C@@H](Nc3ccncn3)CC2)n1 | > 50 | 1.9 | 18 | – |
| FC(F)(F)c1nccc(N2CCN(c3ccc4nnc(Cl)n4n3)CC2)n1 | > 50 | 2.4 | < 3 | – |
| FC(F)(F)c1nccc(N[C@H]2CC[C@@H](Nc3ccc4cnccc4n3)CC2)n1 | 7.5 | 2.8 | 26 | – |
| Clc1nnc2ccc(N[C@H]3CC[C@@H](Nc4ccncn4)CC3)nn12 | 31 | 0.7 | 25 | – |
| FC(F)(F)c1nccc(N[C@H]2CC[C@@H](Nc3ncnc4sccc34)CC2)n1 | 5 | 2.9 | 22 | – |
| Nc1nnc2ccc(N[C@H]3CC[C@@H](Nc4ccnc(C(F)(F)F)n4)CC3)nn12 | 26 | 1.4 | < 3 | – |
| FC(F)(F)c1nccc(N[C@H]2CC[C@@H](Nc3ccc4nnc(C5CC5)n4n3)CC2)n1 | 4.5 | 4.5 | < 3 | – |
| FC(F)(F)c1nccc(N[C@H]2CC[C@@H](Nc3cnc4ccccc4c3)CC2)n1 | 7.2 | 4.6 | 5.2 | – |
| FC(F)(F)c1nccc(N[C@H]2C[C@@H](CNc3ccc4nnc(Cl)n4n3)C2)n1 | 17 | 2.5 | 36 | – |
| FC(F)(F)c1nccc(N[C@H]2C[C@@H](Nc3ccc4nnc(Cl)n4n3)C2)n1 | > 50 | 2.2 | 6.9 | – |
| FC(F)(F)c1nccc(N[C@H]2CC[C@@H](Nc3ccc4nncn4n3)CC2)n1 | 35 | 1.7 | < 3 | – |
| FC(F)(F)c1nccc(N[C@]23CC[C@](Nc4ccc5nnc(Cl)n5n4)(CC2)CC3)n1 | 4.2 | 3 | 11 | – |
| FC(F)(F)c1nccc(NC[C@H]2C[C@@H](Nc3ccc4nnc(Cl)n4n3)C2)n1 | 18 | 2.5 | 23 | – |
| FC(F)(F)c1nccc(N[C@H]2CC[C@@H](Oc3ccc4nnc(Cl)n4n3)CC2)n1 | 7.2 | 3.5 | < 3 | – |
| FC(F)(F)c1nccc(N2CCC(CNc3ccc4nnc(Cl)n4n3)CC2)n1 | 6.1 | 2.8 | 37 | – |
| FC(F)(F)c1nccc(N2CCC(Nc3ccc4nnc(Cl)n4n3)CC2)n1 | > 50 | 2.9 | 50 | – |
| Cc1nnc2ccc(N[C@H]3CC[C@@H](Nc4ccnc(C(F)(F)F)n4)CC3)nn12 | 4.7 | 2.3 | < 3 | – |
| FC(F)(F)c1nccc(NC2CCN(c3ccc4nnc(Cl)n4n3)CC2)n1 | 6.1 | 2.6 | 50 | – |
| FC(F)(F)c1nccc(NCC2CCN(c3ccc4nnc(Cl)n4n3)CC2)n1 | 23 | 2.7 | 31 | – |

Compounds with a lower IC50 [1], results first:

| IC50 [1] [µM] | logD [2] | microsomal CLint [3] [µL/min/mg] | Compound | other results |
| --- | --- | --- | --- | --- |
| 2.2 | 4.3 | < 3 | FC(F)(F)c1nccc(N[C@H]2CC[C@@H](Nc3ccnc(C(F)(F)F)n3)CC2)n1 | CLH [12]: < 1 10^-6uL/min; solubility [11]: 37 µM (≈ 15 µg/mL) |
| 1.8 | > 5.3 | 7.5 | FC(F)(F)c1cccc(N[C@H]2CC[C@@H](Nc3ccnc(C(F)(F)F)n3)CC2)c1 | – |
| 1.8 | 3.8 | < 3 | FC(F)(F)c1nccc(N[C@H]2CC[C@@H](Nc3ccc4nnc(C(F)(F)F)n4n3)CC2)n1 | – |
| 1.5 | 2.9 | 11 | FC(F)(F)c1cc(N[C@H]2CC[C@@H](Nc3ccc4nnc(Cl)n4n3)CC2)ccn1 | – |
| 1.4 | 5.2 | 9.2 | FC(F)(F)c1cccc(N[C@H]2CC[C@@H](Nc3ccc4nnc(Cl)n4n3)CC2)c1 | – |
| 1.2 | 3.7 | < 3 | FC(F)(F)c1nccc(O[C@H]2CC[C@@H](Nc3ccc4nnc(Cl)n4n3)CC2)n1 | – |
| 1.1 | 3.6 | 18 | CN(c1ccnc(C(F)(F)F)n1)[C@H]1CC[C@@H](Nc2ccc3nnc(Cl)n3n2)CC1 | – |
| 1.1 | 3.4 | 17 | FC(F)(F)c1nccc(N[C@@H]2CC[C@H](Nc3ccc4nnc(Cl)n4n3)C2)n1 (racemic) | – |
| 1.1 | 2.9 | < 3 | FC(F)(F)c1nccc(N[C@H]2CC[C@@H](Nc3ccc4nnc(Br)n4n3)CC2)n1 | IC50 [10]: 6.1 µM |
| 0.8 | 2.8 | 29 | CSc1nnc2ccc(N[C@H]3CC[C@@H](Nc4ccnc(C(F)(F)F)n4)CC3)nn12 | IC50 [10]: 5.9 µM |
| 0.6 | 3.8 | < 3 | COc1ncc(N[C@H]2CC[C@@H](Nc3ccc4nnc(Cl)n4n3)CC2)cc1Cl | – |
| 0.5 | 3.5 | 12 | CN(c1ccc2nnc(Cl)n2n1)[C@H]1CC[C@@H](Nc2ccnc(C(F)(F)F)n2)CC1 | – |
| 0.4 | 4.3 | 9.9 | FC(F)(F)c1nccc(N[C@H]2CC[C@@H](Nc3ccc4ncc(Cl)n4n3)CC2)n1 | – |
| 0.3 | 3.1 | < 3 | FC(F)(F)c1nccc(N[C@H]2CC[C@@H](Nc3ccc4nnc(Cl)n4n3)CC2)n1 | IC50 (Cytochrome P450 2D6): > 30 µM; Papp A→B at 2 h, 10 µM [4]: 44 ×10⁻⁶ cm/s; bioavailability [5]: 72%; half-life [6]: 240 min; Vdss [7]: 2.2 L/kg; IC50 [8]: 24 µM; IC50 (Cytochrome P450 3A4): 18 µM; AUC [9]: 3.21 µM·h; IC50 (Cytochrome P450 2C19): 14 µM; IC50 (Cytochrome P450 2C9): 10 µM; IC50 (Cytochrome P450 1A2): > 30 µM; IC50 [10]: 3.2 µM; solubility [11]: 19 µM (≈ 7.84 µg/mL) |
